ROMK primary: ROMK potassium channel modulators, primary screen, cell-based, thallium flux, MLSMR library; ATP-sensitive inward rectifier potassium channel 1 (Homo sapiens), P48048; B-score at 10 µM; Tet-inducible ROMK, thallium flux fluorescence; actives lie on both sides; AID 1918, 2009; actives 2% (n = 130,000);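 active = signal ratio slope over the read window, or its plate-corrected B-score, at least 3 SD from the plate mean, either direction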;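 also: B-score of the F/F0 ratio slope over 7 to 12 s after thallium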
Target sequence (P48048 whole entry, looked up): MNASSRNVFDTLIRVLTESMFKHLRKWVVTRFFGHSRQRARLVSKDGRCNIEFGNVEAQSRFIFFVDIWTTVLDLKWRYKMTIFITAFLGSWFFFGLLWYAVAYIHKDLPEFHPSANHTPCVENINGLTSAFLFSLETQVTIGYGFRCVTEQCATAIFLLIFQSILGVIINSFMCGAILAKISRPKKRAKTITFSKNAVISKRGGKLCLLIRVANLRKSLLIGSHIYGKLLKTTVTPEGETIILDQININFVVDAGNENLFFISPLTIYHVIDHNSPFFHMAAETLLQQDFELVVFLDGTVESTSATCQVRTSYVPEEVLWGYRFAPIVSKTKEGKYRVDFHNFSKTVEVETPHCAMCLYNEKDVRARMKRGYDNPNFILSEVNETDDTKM
Calb biofilm kill: clotrimazole potentiators killing C. albicans biofilm, primary screen, 4-compound mixtures. inhibition, % at 7.6 µM. actives 0.02% (n = 120,000). C. albicans biofilm persisters + clotrimazole, fluorescence viability; primary screen in compound mixtures of four per well;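 also: compounds exposed to preformed 24 h biofilms for 48 h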
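Probe or stimulus – Clotrimazole 50 µg/mL co-treatment · System – C. albicans biofilms · Schedule – 24 h biofilm formation, then 48 h compound exposure, 37 °C · Evaluation – percent inhibition of biofilm viability · Technique – 2-h Alamar Blue fluorescence, 535/590 nm excitation/emission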
Of the large screens only hits and unclear results are named; the others gave an inactive call. Only a selection was taken, and hits are over-represented in it overall.

COc1ccc(-c2[nH]ncc2CN(CCO)Cc2cccs2)c(F)c1	none
N#C/C(=N\Nc1cccc(C(F)(F)F)c1)C(=O)c1csc(-c2cccnc2)n1	ROMK primary -3.85
CC(C)NC(=O)COc1ccc(S(=O)(=O)N(C)Cc2ccccc2)cc1	none (no result: ROMK primary)
Cc1cccc(S(=O)(=O)c2c(N)n(Cc3ccco3)c3nc4ccccc4nc23)c1	ROMK primary -2.89 (no result: Calb biofilm kill)
CCOC(=O)c1ccc2ncc(C(=O)OCC)c(NCc3ccco3)c2c1	ROMK primary 3.26 (no result: Calb biofilm kill)
O=C(c1ccccc1-n1cccn1)N1CCc2c([nH]c3ccccc23)C1c1ccccn1 (configuration not stated)	none
COc1ccc(C)cc1NC(=O)C(=O)NNC(=O)COc1ccc(Cl)cc1	ROMK primary 7.13
O=C(COc1ccc(-c2nnc(N3CCCCC3)c3ccccc23)cc1)N1CCCCC1	ROMK primary -3.2 (no result: Calb biofilm kill)
CSc1nnc(-c2ccc(S(=O)(=O)N3CCOCC3)cc2)n1CC1CCCO1 (configuration not stated)	none (no result: Calb biofilm kill)
COc1ccc(OC)c(NC(=O)C(=O)NNC(=O)COc2ccc(Br)cc2C)c1	ROMK primary 1.61
CC(C)n1c(Nc2ccccc2)nc2ccccc21	ROMK primary -3.18 (no result: Calb biofilm kill)
CCn1cc(C2=NC(CC(C)C)CO2)c2ccccc21 (configuration not stated)	none (no result: ROMK primary)
COc1ccc(C(C)NC(=O)c2cccc([N+](=O)[O-])c2)cc1OC (configuration not stated)	none (no result: ROMK primary)
Cc1cccc(C(=O)OCc2cncs2)c1	none
COc1ccccc1C(c1nnnn1Cc1ccccc1)N1CCN(C2CCCC2)CC1 (configuration not stated)	none (no result: ROMK primary)
COc1ccc(OC)c(C(c2nnnn2CC2CCCO2)N2CCN(C)CC2)c1 (configuration not stated)	none (no result: Calb biofilm kill)
COc1ccc(Cn2nnnc2C(c2cc3cccc(C)c3[nH]c2=O)N2CCN(C)CC2)cc1 (configuration not stated)	none
CC(=O)N/N=C/c1cc(C(C)C)cc(/C=N/NC(C)=O)c1O	ROMK primary -3.34
COc1cc(C2C(C#N)=C(N)Oc3c2ccc2ccccc32)ccc1OCC(=O)Nc1ccc(C)cc1 (configuration not stated)	none
Cc1nc2cc(-c3ccc(Cl)cc3)nn2c(NCCN(C)C)c1C	none
CCN(CC)C(=O)NCc1c(C)cc(C)cc1C	none
Cc1nnc(SCC(=O)OC2CC(C)CCC2C(C)C)[nH]c1=O (configuration not stated)	none (no result: Calb biofilm kill)
Brc1ccc(C2Nc3cccc4cccc(c34)N2)s1	none
N#Cc1c(NC(=O)C2CCCO2)sc2c1CCCCCC2 (configuration not stated)	none
Cc1cccc2cc(/C=C3\N=C(c4ccccc4)OC3=O)c(N3CCOCC3)nc12	ROMK primary -5 (no result: Calb biofilm kill)
CCOc1ccc(-c2c[n+]3c(n2-c2ccccc2)CCCCC3)cc1	none (no result: ROMK primary)
Cc1cccc(OC(=O)Cn2c(C(F)(F)F)nc3ccccc32)c1	none (no result: Calb biofilm kill)
O=C(O)CC1(CC(=O)Nc2ccc3ccccc3n2)CCCCC1	none
CC(=O)N(C(C)=O)S(=O)(=O)c1ccc(N=NN2CCOCC2)cc1	none (no result: ROMK primary)
CCOC(=O)c1c(C)n(C)c2ccc(OC(C)=O)cc12	none
COC(=O)c1cccc(NC(=O)CSc2nc3cccnc3n2C)c1	ROMK primary -3.4 (no result: Calb biofilm kill)
CCCCn1c(=S)[nH]c2c(oc3ccc(Cl)cc32)c1=O	ROMK primary 4.8
C=CCN1C(=O)N/C(=C/c2ccc(N3CCOCC3)o2)C1=O	ROMK primary -3.8
CCn1c(SCc2nc(-c3ccccc3)no2)nnc1-c1cccs1	none (no result: Calb biofilm kill)
Cc1cccc(N2CCN(C(=O)c3ccc4ncsc4c3)CC2)c1C	ROMK primary 3.27 (no result: Calb biofilm kill)
O=C(N/N=C/c1cccc(Cl)c1)C(c1ccncc1)N1CCOCC1 (configuration not stated)	none (no result: ROMK primary)
Cc1ccc(SCCc2ccc(C)nc2)cc1	none
N#CC1=C(N)NC(SCc2ccccc2)=C(C#N)C12CCCC2	none
O=S(=O)(C/C(=C/CO)S(=O)(=O)c1ccccc1)c1ccccc1	ROMK primary -8.2 (no result: Calb biofilm kill)
COc1cc(-c2nc(CN3CCCN(C(=O)c4ccco4)CC3)c(C)o2)ccc1F	none (no result: ROMK primary)
COc1ccc(CCNC(=O)c2cc3c(=O)n(C)c4ccccc4c3n2C)c(OC)c1	none
C[C@H]1CC[C@H]2C(=O)N3[C@H](c4ccccc4Br)[C@@H](C)CC[C@H]3C(=O)N2[C@@H]1c1ccccc1Br	ROMK primary -4.29
CS(=O)(=O)n1nc(OC(=O)c2cccc3ccccc23)cc1N	none (no result: Calb biofilm kill)
Cc1ccsc1/C=C1\SC(N)=NC1=O	none (no result: Calb biofilm kill)
Cc1nc(SCc2ccc(Cl)cc2)ncc1C(=O)O	none
COc1ccc(C2=NOC(COc3ccc4c(C)cc(=O)oc4c3)C2)c(OC)c1 (configuration not stated)	none (no result: ROMK primary)
O=C(COC(=O)C1CCN(S(=O)(=O)c2cccs2)CC1)NCc1ccc(F)cc1	none (no result: ROMK primary)
CN1CCc2nc(SCc3ccc(Cl)cc3)c(C#N)c(-c3cccs3)c2C1	ROMK primary -3.4 (no result: Calb biofilm kill)
O=C(c1ccc2ncsc2c1)N1CCN(c2ccccc2Cl)CC1	none (no result: ROMK primary)
COC(=O)c1sc2nc(N3CCCCC3)c3c(c2c1N)CCCC3	none (no result: Calb biofilm kill)
Cc1ccc(C(=O)Nc2cccc(C(F)(F)F)c2)cc1NC(=O)c1csc(-c2ccncc2)n1	none (no result: ROMK primary)
CC(C)N1CCC(=NNC(=O)c2ccc(Br)o2)CC1	ROMK primary 2.73 (no result: Calb biofilm kill)
CCN(CC)C(=S)NC(=O)c1ccc(OC)c(Br)c1	ROMK primary 4.6
CCOc1ccc(-c2nnc3sc(-c4ccccc4OC)nn23)cc1	ROMK primary 3.32 (no result: Calb biofilm kill)
O=c1/c(=C/c2ccc(O)c([N+](=O)[O-])c2)sc2nc3ccccc3n12	none
O=Cc1[nH]c2ccccc2c1N(C(=O)CCl)c1ccc([N+](=O)[O-])cc1	ROMK primary -2
CCOC(=O)C1CCN(CCC(=O)Nc2ccc(C)c(C)c2)CC1	none
O=C(NCC(=O)N(c1cccnc1)C(C(=O)NC1CCCC1)c1ccc(F)cc1)c1ccco1 (configuration not stated)	none
O=C(COc1ccccc1-c1ccccc1)NN=C1CCCC1	none
CCOC(=O)c1ccc(NC(=S)NCCc2ccc(F)cc2)cc1	none
COc1ccc(N(C)C(=O)c2onc3c2CCCC3)cc1	none
CCCCCCn1c(-c2cccs2)n[nH]c1=S	none
N#CC(C#N)=Cc1cccn1-c1ccc(S(N)(=O)=O)cc1	none
O=C1/C(=C/c2cccnc2)Sc2ccccc21	ROMK primary -4.5 (no result: Calb biofilm kill)
O=C(O[C@@H]1OC2COC(=O)c3cc(O)c(O)c(O)c3-c3c(cc(O)c(O)c3O)C(=O)O[C@@H]([C@H]1O)[C@@H]2O)c1cc(O)c(O)c(O)c1	none
CCOc1ccccc1CN1CCN(Cc2ccon2)CC1CCO (configuration not stated)	none (no result: ROMK primary)
Cc1ccccc1N(CC(=O)N/N=C/c1cc(Br)c(C)o1)S(C)(=O)=O	none
Oc1c(Cl)cc(Cl)c2cccnc12	Calb biofilm kill 43
COc1ccc(N2CCN(CCNC(=O)c3ccc4c(c3)[nH]c(=S)n3c5ccccc5nc43)CC2)cc1	none
COc1ccc(C(=O)/C(C#N)=N/Nc2cccc([N+](=O)[O-])c2)cc1	ROMK primary 7.59
COc1cccc(CNC(=O)CN2C(=O)CSc3ccc(S(=O)(=O)N4CCCC4)cc32)c1	none
Cc1cccc(-n2c(=S)[nH]c3sc4c(c3c2=O)CCc2ccccc2-4)c1	none

Assay outcomes: PubChem BioAssay, several laboratories
